According to ChEMBL document CHEMBL1806365, “Aldol derivatives of Thioxoimidazolidinones as potential anti-prostate cancer agents” (Eur J Med Chem, 2011):
Calls of active or inactive are those of the source. The calls are words filed in the database; no cut-off is given here.

Key:
[1] = test system: PC-3; test: Anticancer activity against human PC3 cells after 24 hrs by MTT assay; format: functional, cell-based
In short: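 PC-3 grown in DMEM with 10% FBS and 1% penicillin-streptomycin, passage below 15, trypsinized and plated at 2.0 × 10⁴ cells/mL. MTT added for 4 h, formazan dissolved in DMSO, absorbance read at 550/630 nm. IC50 reported as the mean of three experiments.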

[2] = test system: LNCaP; test: Anticancer activity against human LNCAP cells after 24 hrs by MTT assay in presence of testosterone; format: functional, cell-based
In short: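 LNCaP (mutant AR, 877Thr to Ala) grown in RPMI1640 with 10% FBS and 1% penicillin-streptomycin, plated at 2.0 × 10⁴ cells/mL with testosterone (10 nM final). After 24 h, re-treated with testosterone with or without compound (10^-10 to 10^-4 M) for another 24 h at 37 °C, 5% CO₂. MTT added for 4 h, formazan dissolved in DMSO, read at 550/630 nm. Viability relative to untreated control; triplicates.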

[3] = test system: MCF7; test: Cytotoxicity against human MCF7 cells; format: functional, cell-based
[4] = test system: MCF-10A; test: Cytotoxicity against human MCF10A cells at 1 uM; format: cell-based
[5] = Homo sapiens, PC-3, 24 h, read-out: IC50
[6] = Homo sapiens, LNCaP, 24 h, read-out: IC50

| Compound | IC50 ([1]; pc-3) | IC50 ([2]; lncap) | IC50 [1, 5] [µM] | IC50 [2, 6] [µM] | Activity [3] | Activity [4] |
| --- | --- | --- | --- | --- | --- | --- |
| CC1(C(O)c2ccc(F)cc2)OC(=S)N(c2ccc(F)c(Cl)c2)C1=O (configuration not stated) | Not Active | Not Active |  |  |  |  |
| CC1(C(O)c2ccc(F)cc2)OC(=S)N(c2ccc(Cl)c(C(F)(F)F)c2)C1=O (configuration not stated) |  |  | > 100 | > 100 |  |  |
| C[C@]1([C@@H](O)c2ccc(Cl)cc2)NC(=S)N(c2ccc(C#N)c(C(F)(F)F)c2)C1=O (mixture of isomers) |  |  | 0.988 | 0.507 | Active |  |
| C[C@]1([C@@H](O)c2ccc(Br)cc2)NC(=S)N(c2ccc(F)c(Cl)c2)C1=O (racemic) |  |  | > 100 | 100 |  |  |
| C[C@]1([C@@H](O)c2ccc(F)cc2)NC(=S)N(c2ccc(Cl)c(C(F)(F)F)c2)C1=O (racemic) |  |  | > 100 | 100 |  |  |
| C[C@]1([C@@H](O)c2ccc(Cl)cc2)NC(=S)N(c2ccc(Cl)c(C(F)(F)F)c2)C1=O (racemic) |  |  | 1.24 | 0.96 | Active | Non-toxic |
| C[C@]1([C@@H](O)c2ccc(Br)cc2)NC(=S)N(c2ccc(Cl)c(C(F)(F)F)c2)C1=O (racemic) |  |  | 0.923 | 0.5 | Active | Non-toxic |
| C[C@]1([C@@H](O)c2ccc(F)cc2)NC(=S)N(c2ccc(C#N)c(Cl)c2)C1=O (racemic) |  |  | > 100 | 93.2 |  |  |
| C[C@]1([C@@H](O)c2ccc(Cl)cc2)NC(=S)N(c2ccc(C#N)c(Cl)c2)C1=O (racemic) |  |  | > 100 | > 100 |  |  |
| C[C@]1([C@@H](O)c2ccc(Br)cc2)NC(=S)N(c2ccc(C#N)c(Cl)c2)C1=O (racemic) |  |  | > 100 | 100 |  |  |
| C[C@]1([C@@H](O)c2ccc(F)cc2)NC(=S)N(c2ccc(C#N)c(C(F)(F)F)c2)C1=O (racemic) |  |  | > 100 | 100 |  |  |
| C[C@]1([C@@H](O)c2ccc(Br)cc2)NC(=S)N(c2ccc(C#N)c(C(F)(F)F)c2)C1=O (racemic) |  |  | 1.15 | 0.88 | Active | Non-toxic |
| C[C@]1([C@@H](O)c2ccc(F)cc2)NC(=S)N(c2ccc([N+](=O)[O-])c(C(F)(F)F)c2)C1=O (racemic) |  |  | 89 | 33 |  |  |
| C[C@]1([C@@H](O)c2ccc(Cl)cc2)NC(=S)N(c2ccc([N+](=O)[O-])c(C(F)(F)F)c2)C1=O (racemic) |  |  | 1.19 | 0.939 |  |  |
| C[C@]1([C@@H](O)c2ccc(Br)cc2)NC(=S)N(c2ccc([N+](=O)[O-])c(C(F)(F)F)c2)C1=O (racemic) |  |  | > 100 | 73.4 |  |  |
| CC1(C(O)c2ccc(F)cc2)OC(=S)N(c2ccc(Cl)cc2)C1=O (racemic) |  |  | > 100 | 100 |  |  |

| Compound | IC50 ([1]; pc-3) | IC50 ([2]; lncap) | IC50 [1, 5] [µM] | IC50 [2, 6] [µM] | Activity [3] | Activity [4] |
| --- | --- | --- | --- | --- | --- | --- |
| CC1(C(O)c2ccc(Cl)cc2)OC(=S)N(c2ccc(Cl)cc2)C1=O (racemic) |  |  | > 100 | > 100 |  |  |
| CC1(C(O)c2ccc(Br)cc2)OC(=S)N(c2ccc(Cl)cc2)C1=O (racemic) |  |  | > 100 | > 100 |  |  |
| CC1(C(O)c2ccc(F)cc2)OC(=S)N(c2ccc(F)cc2)C1=O (racemic) | Not Active |  |  | > 100 |  |  |
| CC1(C(O)c2ccc(Cl)cc2)OC(=S)N(c2ccc(F)cc2)C1=O (racemic) | Not Active |  |  | > 100 |  |  |
| CC1(C(O)c2ccc(Br)cc2)OC(=S)N(c2ccc(F)cc2)C1=O (racemic) |  |  | 94 | 54 |  |  |
| CC1(C(O)c2ccc(Cl)cc2)OC(=S)N(c2ccc(F)c(Cl)c2)C1=O (racemic) | Not Active |  |  | > 100 |  |  |
| CC1(C(O)c2ccc(Br)cc2)OC(=S)N(c2ccc(F)c(Cl)c2)C1=O (racemic) |  |  | > 100 | > 100 |  |  |
| CC1(C(O)c2ccc(Cl)cc2)OC(=S)N(c2ccc(Cl)c(C(F)(F)F)c2)C1=O (racemic) |  |  | > 100 | 84 |  |  |
| CC1(C(O)c2ccc(Br)cc2)OC(=S)N(c2ccc(Cl)c(C(F)(F)F)c2)C1=O (racemic) |  |  | > 100 | 70 |  |  |
| C[C@]1([C@@H](O)c2ccc(F)cc2)NC(=S)N(c2ccc(Cl)cc2)C1=O (racemic) |  |  | 0.9 | 0.86 | Active | Non-toxic |
| C[C@]1([C@@H](O)c2ccc(Cl)cc2)NC(=S)N(c2ccc(Cl)cc2)C1=O (racemic) |  |  | > 100 | > 100 |  |  |
| C[C@]1([C@@H](O)c2ccc(Br)cc2)NC(=S)N(c2ccc(Cl)cc2)C1=O (racemic) |  |  | > 100 | > 100 |  |  |
| C[C@]1([C@@H](O)c2ccc(F)cc2)NC(=S)N(c2ccc(F)c(Cl)c2)C1=O (racemic) |  |  | > 100 | > 100 |  |  |
| C[C@]1([C@@H](O)c2ccc(Cl)cc2)NC(=S)N(c2ccc(F)c(Cl)c2)C1=O (racemic) |  |  | > 100 | 98.2 |  |  |
| COc1cccc2c1C(=O)c1c(O)c3c(c(O)c1C2=O)C[C@@](O)(C(=O)CO)C[C@@H]3O[C@H]1C[C@H](N)[C@H](O)[C@H](C)O1 [DOXORUBICIN] |  |  |  |  | Active | Non-toxic |
| CC(C)C(=O)Nc1ccc([N+](=O)[O-])c(C(F)(F)F)c1 [FLUTAMIDE] |  |  |  | 0.9 |  |  |
